As a reminder, the GI50 is the concentration giving 50% growth inhibition. What is called TGI is the concentration giving total growth inhibition.

Activity calls are given as the source filed them. No cut-off for these calls is given here. Bounds are passed on as bounds.

Our source for the GI50, TGI and Activity values is ChEMBL document CHEMBL3232876, “Novel R-(+)-limonene-based thiosemicarbazones and their antitumor activity against human tumor cell lines” (Eur J Med Chem, 2014).

Series [1] has as its system U-251. Nature of the series: Growth inhibition of human U251 cells after 48 hrs by sulforhodamine B assay. It is filed as functional. As to conditions: U-251, 48 h. An outline of the steps:
(§1)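 Tumour lines from NCI and Vero from the Rio de Janeiro Cell Bank, grown in RPMI 1640 with 5% fetal bovine serum, with penicillin:streptomycin added to experimental cultures. Each compound was tested at four 10-fold dilutions; sulforhodamine B staining at time zero and 48 h. Proliferation was calculated against T0 and drug-free controls, and GI50 came from sigmoidal regression of the concentration-response curves. Representative experiment in triplicate.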
(In SRB staining, fixed cells bind dye roughly in proportion to their protein.)

For series [2], the system named is PC-3. The series can be described thus: Growth inhibition of human PC3 cells after 48 hrs by sulforhodamine B assay. It is filed as functional. As to conditions: PC-3, 48 h. The gist of the method:
as §1

For series [3], the system named is HT-29. The series can be described thus: Growth inhibition of human HT-29 cells after 48 hrs by sulforhodamine B assay. Particulars: HT-29, 48 h. It is filed as functional. The gist of the method:
as §1

The test system of series [4] is MCF7. Nature of the series: Growth inhibition of human MCF7 cells after 48 hrs by sulforhodamine B assay. It is filed as functional. Particulars: MCF7, 48 h. An outline of the steps: as §1
Series [5] has as its system PC-3. The series can be described thus: Cytotoxicity against human PC3 cells assessed as cell death after 48 hrs by sulforhodamine B assay. It is filed as functional. An outline of the steps:
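NCI-supplied tumour cells in RPMI 1640 with 5% fetal bovine serum; experimental cultures also had penicillin:streptomycin. Cells were exposed for 48 h to four 10-fold concentrations (0.25 to 250 […]), with readings at time zero and at 48 h. LC50 (concentration giving 50% cell death) came from sigmoidal regression of concentration–response curves.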

In series [6] the test system is K562. The series can be described thus: Growth inhibition of human K562 cells after 48 hrs by sulforhodamine B assay. It is filed as functional. Particulars: K562, 48 h. The gist of the method:
as §1

The test system of series [7] is NCI-H460. Nature of the series: Growth inhibition of human NCI-H460 cells after 48 hrs by sulforhodamine B assay. It is filed as functional. Particulars: NCI-H460, 48 h. The gist of the method: as §1
A short description of series [8]: Growth inhibition of human OVCAR3 cells after 48 hrs by sulforhodamine B assay. It is filed as functional. Particulars: OVCAR-3, 48 h. The gist of the method: as §1
Series [9] can be described thus: Growth inhibition of human NCI-ADR-RES cells after 48 hrs by sulforhodamine B assay. It is filed as functional. An outline of the steps:
as §1

Series [10] in a line: Growth inhibition of human UACC62 cells after 48 hrs by sulforhodamine B assay. As to conditions: UACC-62, 48 h. It is filed as functional. An outline of the steps: as §1
For series [11], the system named is Vero. Nature of the series: (§2) Growth inhibition of African green monkey Vero cells after 48 hrs by sulforhodamine B assay. As to conditions: chlorocebus sabaeus, vero, 48 h. It is filed as cell-based. An outline of the steps: as §1
Series [12] can be described thus: as §2. It is filed as cell-based. As to conditions: chlorocebus sabaeus, Vero cells. An outline of the steps:
as §1

Series [13] relates to 786-0. The series can be described thus: Growth inhibition of human 786-0 cells after 48 hrs by sulforhodamine B assay. It is filed as functional. As to conditions: 786-0, 48 h. An outline of the steps: as §1

Turning to `CC1=CC[C@H](C(C)(C)NC(=S)N/N=C/c2ccccc2)CC1`, the concentration for 50% growth inhibition (GI50) in series [1] turned out to be 26.3 µM; in series [2] it was 1.3 µM; in series [3], 8.8 µM; in [4] it was 8.4 µM; in series [6], 6.3 µM; in series [7] it was 13 µM. The 50% growth inhibitory concentration (GI50) was 8.7 µM in series [8], greater than 100 µM in [9], 31.6 µM in series [10] and 9.9 µM in series [13]. For the same compound, the TGI in [1] was 71.4 µM; in series [2], 5.7 µM; in series [3], 22.2 µM; in [4] it was 84.4 µM; in series [6] it was 47.6 µM; in series [7], 53.9 µM. Further, the TGI is 20.6 µM in [8]; greater than 100 µM in series [9]; greater than 100 µM in [10]; greater than 100 µM in series [11]; 67 µM in series [13]. In addition, the result in series [5] was Active. In series [12], this compound yielded a concentration for 50% growth inhibition (GI50) at 48 h of 20.5 µM.
As to `CC1=CC[C@H](C(C)(C)NC(=S)N/N=C/c2ccc(Cl)cc2)CC1`, the GI50 amounted to 69.5 µM in [1]; 0.05 µM in [2]; 13.6 µM in series [3]; 18.3 µM in [4]; 0.3 µM in series [6]; 7.8 µM in [7]. Also, the 50% growth inhibitory concentration (GI50) in [8] was found to be 8.6 µM; in [9], 65.2 µM; in [10], 11.2 µM; in [13] it was 74.9 µM. Besides, the TGI in series [1] is greater than 100 µM; in series [2], 1.7 µM; in [3], 70.5 µM; in series [4] it was greater than 100 µM; in [6], 16.9 µM; in [7], 21.1 µM. In addition, the TGI was 26.4 µM in series [8]; 97.4 µM in series [9]; greater than 100 µM in [10]; greater than 100 µM in [11]; greater than 100 µM in [13]. Also, in series [12], it took 70 µM to inhibit growth by half (GI50 at 48 h).
Consider `CC1=CC[C@H](C(C)(C)NC(=S)N/N=C/c2cccc(Cl)c2)CC1`, for which the concentration for 50% growth inhibition (GI50) was 7.9 µM in series [1]; 0.6 µM in series [2]; 7.9 µM in series [3]; 8 µM in series [4]; 5.4 µM in series [6]; 1.4 µM in series [7]. For the same compound, the GI50 in [8] was 13.6 µM; in series [9] it was 67.5 µM; in series [10], 9 µM; in [13], 9.2 µM. Besides, the TGI in series [1] is 35.8 µM; in series [2] it was 6.6 µM; in [3] it was 53 µM; in [4], 61 µM; in series [6], greater than 100 µM; in series [7] it was 21.4 µM. The TGI is 80.5 µM in series [8]; greater than 100 µM in [9]; 39.8 µM in series [10]; greater than 100 µM in series [11]; 26.9 µM in [13]. In addition, it took 14.8 µM to inhibit growth in series [12] by half (GI50 at 48 h).
As for `CC1=CC[C@H](C(C)(C)NC(=S)N/N=C(\C)c2ccc([N+](=O)[O-])cc2)CC1`, the GI50 in series [1] worked out at 7 µM; in series [2], 62.6 µM; in series [3], 29.9 µM; in series [4], 8 µM; in series [6] it was 83.4 µM; in series [7], 50.8 µM. Further, the 50% growth inhibitory concentration (GI50) in series [8] came to 7.7 µM; in series [9], 9.9 µM; in series [10], 7.2 µM; in series [13], 21.7 µM. Moreover, the TGI in series [1] was 29.3 µM; in series [2], greater than 100 µM; in series [3] it was greater than 100 µM; in [4], 77.5 µM; in [6] it was greater than 100 µM; in series [7], 83.7 µM. The TGI in series [8] is 29.3 µM; in [9], greater than 100 µM; in [10], 46.8 µM; in series [11], greater than 100 µM; in series [13], greater than 100 µM. Moreover, the concentration for 50% growth inhibition (GI50) at 48 h in series [12] was 67.1 µM.
For `CC1=CC[C@H](C(C)(C)NC(=S)N/N=C/c2cccc([N+](=O)[O-])c2)CC1`, the concentration for 50% growth inhibition (GI50) was greater than 100 µM in [1]; 9.5 µM in series [2]; 0.6 µM in series [3]; greater than 100 µM in series [4]; 45.6 µM in series [6]; greater than 100 µM in series [7]. Besides, the 50% growth inhibitory concentration (GI50) in series [8], in [9], in series [10] and in series [13] was greater than 100 µM each time. For the same compound, the concentration for total growth inhibition (TGI) is greater than 100 µM in series [1]; 88 µM in series [2]; 21.9 µM in series [3]; greater than 100 µM in series [4]; greater than 100 µM in series [6]; greater than 100 µM in series [7]. The total growth inhibition concentration (TGI) in series [8], in [9], in series [10], in series [11] and in series [13] was greater than 100 µM throughout. Also, the GI50 at 48 h in series [12] is greater than 100 µM.
For `CC1=CC[C@H](C(C)(C)NC(=S)N/N=C/c2ccc(F)cc2)CC1`, the concentration for 50% growth inhibition (GI50) in [1] was greater than 100 µM; in [2], less than 0.04 µM; in series [3], greater than 100 µM; in [4], greater than 100 µM; in [6], greater than 100 µM; in series [7] it was greater than 100 µM. Moreover, the concentration for 50% growth inhibition (GI50) in [8], in series [9], in series [10] and in series [13] was greater than 100 µM throughout. Moreover, the concentration for total growth inhibition (TGI) is greater than 100 µM in series [1]; less than 0.9 µM in series [2]; greater than 100 µM in [3]; greater than 100 µM in [4]; greater than 100 µM in [6]; greater than 100 µM in [7]. For the same compound, the TGI in [8], in series [9], in [10], in series [11] and in series [13] was greater than 100 µM each time. This compound also yielded a concentration for 50% growth inhibition (GI50) at 48 h in series [12] greater than 100 µM.
With `CC1=CC[C@H](C(C)(C)NC(=S)N/N=C/c2ccco2)CC1`, the GI50 in series [1] was determined as 9.7 µM; in series [2], 13.5 µM; in series [3] it was 7.2 µM; in [4] it was 9.3 µM; in series [6], 0.1 µM; in [7], 13.5 µM. Moreover, the GI50 in series [8] was 10.8 µM; in series [9], 9.8 µM; in series [10], 10.7 µM; in series [13], 11.7 µM. Besides, the TGI was 81.5 µM in series [1]; 27.2 µM in series [2]; 26.9 µM in series [3]; 53.7 µM in series [4]; greater than 100 µM in [6]; 10.8 µM in series [7]. The total growth inhibition concentration (TGI) worked out at 13.8 µM in series [8]; 14.1 µM in [9]; 14.1 µM in [10]; 14.7 µM in series [11]; 9.8 µM in series [13]. Moreover, growth in series [12] was halved (GI50 at 48 h) at 5.1 µM.
On to `COc1cc(/C=N/NC(=S)NC(C)(C)[C@H]2CC=C(C)CC2)ccc1O`, for which the 50% growth inhibitory concentration (GI50) was 11.7 µM in series [1]; 0.3 µM in series [2]; less than 0.04 µM in series [3]; 14.8 µM in series [4]; 1.9 µM in series [6]; greater than 100 µM in series [7]. For the same compound, the 50% growth inhibitory concentration (GI50) in series [8] was 53.5 µM; in series [9], 23.9 µM; in [10] it was 14.7 µM; in series [13], 12.9 µM. For the same compound, the concentration for total growth inhibition (TGI) was 32.6 µM in [1]; 8.3 µM in [2]; less than 0.7 µM in series [3]; 63.9 µM in [4]; 85.2 µM in series [6]; greater than 100 µM in series [7]. The TGI in series [8] is greater than 100 µM; in [9], greater than 100 µM; in series [10], 42.3 µM; in [11] it was 91.8 µM; in series [13], 35.4 µM. For the same compound, the GI50 at 48 h in series [12] came to 19.7 µM.
On to `CC1=CC[C@H](C(C)(C)NC(=S)N/N=C/c2ccc[nH]2)CC1`, for which the concentration for 50% growth inhibition (GI50) in [1] is 0.08 µM; in series [2], 2.8 µM; in series [3] it was 27.5 µM; in series [4] it was 3.9 µM; in series [6] it was 23.4 µM; in series [7] it was 18 µM. Further, the concentration for 50% growth inhibition (GI50) in series [8] amounted to 33.5 µM; in series [9] it was 78 µM; in [10], 14.8 µM; in series [13], 20.8 µM. The TGI in [1] was 3.9 µM; in series [2] it was greater than 100 µM; in series [3], greater than 100 µM; in series [4], 11.5 µM; in series [6] it was greater than 100 µM; in series [7], 57.5 µM. Besides, the TGI in [8] is greater than 100 µM; in [9], greater than 100 µM; in series [10], 49.9 µM; in [11], greater than 100 µM; in [13], greater than 100 µM. The compound further came in with a GI50 at 48 h in series [12] of 20.5 µM.
